# Test results from ChEMBL document CHEMBL1926577, “Novel 1,3,4-heterodiazole analogues: synthesis and in-vitro antitumor activity” (2012).
# Assays:
# Type in all cases: functional
# CCRF-CEM = experiment: Growth inhibition of human CCRF-CEM cells at 10 uM after 48 hrs by coulter counter method; settings: read-out: GI
# Outline: (§1)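 NCI 60-cell-line panel, single dose. Compound dissolved first in DMSO, then diluted in phosphate-buffered saline so that every final dilution held under 1% DMSO. Duplicate wells received cells at 6 × 10⁴ cells/ml. Controls held PBS/DMSO at the same dilution. Plates were incubated 48 h at 37 °C under 5% CO₂. Cells were then diluted 10-fold in saline and counted on a Coulter counter, with counts corrected for the dilution. Results are given as percent growth inhibition.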
# HL-60(TB) = experiment: Growth inhibition of human HL-60(TB) cells at 10 uM after 48 hrs by coulter counter method; settings: HL-60, 48 h, read-out: GI
# Outline: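 Single-dose screen on the NCI 60-line panel (leukemia subpanel). Compound is dissolved in DMSO and diluted in PBS, with final DMSO below 1%. Duplicate wells hold 6 × 10⁴ cells/ml at 37 °C, 5% CO₂, for 48 h. Cells are counted by Coulter counter after 10-fold saline dilution. Read-out is percent growth versus PBS/DMSO controls, expressed as % growth inhibition.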
# K562 = experiment: Growth inhibition of human K562 cells at 10 uM after 48 hrs by coulter counter method; settings: K562, 48 h, read-out: GI; outline: as §1
# MOLT-4 = experiment: Growth inhibition of human MOLT4 cells at 10 uM after 48 hrs by coulter counter method; settings: MOLT-4, 48 h, read-out: GI; outline: as §1
# RPMI-8226 = experiment: Growth inhibition of human RPMI8226 cells at 10 uM after 48 hrs by coulter counter method; settings: RPMI-8226, 48 h, read-out: GI; outline: as §1
# SR = experiment: Growth inhibition of human SR cells at 10 uM after 48 hrs by coulter counter method; settings: read-out: GI; outline: as §1
# A549 = experiment: Growth inhibition of human A549 cells at 10 uM after 48 hrs by coulter counter method; settings: A549, 48 h, read-out: GI; outline: as §1
# EKVX = experiment: Growth inhibition of human EKVX cells at 10 uM after 48 hrs by coulter counter method; settings: read-out: GI; outline: as §1
# NCI-H226 = experiment: Growth inhibition of human NCI-H226 cells at 10 uM after 48 hrs by coulter counter method; settings: NCI-H226, 48 h, read-out: GI; outline: as §1
# NCI-H23 = experiment: Growth inhibition of human NCI-H23 cells at 10 uM after 48 hrs by coulter counter method; settings: NCI-H23, 48 h, read-out: GI; outline: as §1
# NCI-H322M = experiment: Growth inhibition of human NCI-H322M cells at 10 uM after 48 hrs by coulter counter method; settings: read-out: GI; outline: as §1
# NCI-H522 = experiment: Growth inhibition of human NCI-H522 cells at 10 uM after 48 hrs by coulter counter method; settings: NCI-H522, 48 h, read-out: GI; outline: as §1
# HCT-116 = experiment: Growth inhibition of human HCT116 cells at 10 uM after 48 hrs by coulter counter method; settings: HCT-116, 48 h, read-out: GI; outline: as §1
# HCT-15 = experiment: Growth inhibition of human HCT15 cells at 10 uM after 48 hrs by coulter counter method; settings: HCT-15, 48 h, read-out: GI; outline: as §1
# HT-29 = experiment: Growth inhibition of human HT-29 cells at 10 uM after 48 hrs by coulter counter method; settings: HT-29, 48 h, read-out: GI; outline: as §1
# KM12 = experiment: Growth inhibition of human KM12 cells at 10 uM after 48 hrs by coulter counter method; settings: KM12, 48 h, read-out: GI; outline: as §1
# SF-268 = experiment: Growth inhibition of human SF268 cells at 10 uM after 48 hrs by coulter counter method; settings: SF-268, 48 h, read-out: GI; outline: as §1
# SF-295 = experiment: Growth inhibition of human SF295 cells at 10 uM after 48 hrs by coulter counter method; settings: SF-295, 48 h, read-out: GI; outline: as §1
# SNB-19 = experiment: Growth inhibition of human SNB19 cells at 10 uM after 48 hrs by coulter counter method; settings: SNB-19, 48 h, read-out: GI; outline: as §1
# SNB-75 = experiment: Growth inhibition of human SNB75 cells at 10 uM after 48 hrs by coulter counter method; settings: SNB-75, 48 h, read-out: GI; outline: as §1
# U-251 = experiment: Growth inhibition of human U251 cells at 10 uM after 48 hrs by coulter counter method; settings: U-251, 48 h, read-out: GI; outline: as §1
# LOX IMVI = experiment: Growth inhibition of human LOXIMVI cells at 10 uM after 48 hrs by coulter counter method; settings: read-out: GI; outline: as §1
# Malme-3M = experiment: Growth inhibition of human MALME-3M cells at 10 uM after 48 hrs by coulter counter method; settings: read-out: GI; outline: as §1
# M14 = experiment: Growth inhibition of human M14 cells at 10 uM after 48 hrs by coulter counter method; settings: M14, 48 h, read-out: GI; outline: as §1
# MDA-MB-435 = experiment: Growth inhibition of human MDA-MB-435 cells at 10 uM after 48 hrs by coulter counter method; settings: MDA-MB-435, 48 h, read-out: GI; outline: as §1
# SK-MEL-2 = experiment: Growth inhibition of human SK-MEL-2 cells at 10 uM after 48 hrs by coulter counter method; settings: SK-MEL-2, 48 h, read-out: GI; outline: as §1
# SK-MEL-28 = experiment: Growth inhibition of human SK-MEL-28 cells at 10 uM after 48 hrs by coulter counter method; settings: SK-MEL-28, 48 h, read-out: GI; outline: as §1
# SK-MEL-5 = experiment: Growth inhibition of human SK-MEL-5 cells at 10 uM after 48 hrs by coulter counter method; settings: SK-MEL-5, 48 h, read-out: GI; outline: as §1
# UACC-257 = experiment: Growth inhibition of human UACC257 cells at 10 uM after 48 hrs by coulter counter method; settings: UACC-257, 48 h, read-out: GI; outline: as §1
# UACC-62 = experiment: Growth inhibition of human UACC62 cells at 10 uM after 48 hrs by coulter counter method; settings: UACC-62, 48 h, read-out: GI; outline: as §1
# IGROV-1 = experiment: Growth inhibition of human IGROV1 cells at 10 uM after 48 hrs by coulter counter method; settings: IGROV-1, 48 h, read-out: GI; outline: as §1
# OVCAR-8 = experiment: Growth inhibition of human OVCAR8 cells at 10 uM after 48 hrs by coulter counter method; settings: OVCAR-8, 48 h, read-out: GI; outline: as §1
# NCI/ADR-RES = experiment: Growth inhibition of human NCI/ADR-RES cells at 10 uM after 48 hrs by coulter counter method; settings: read-out: GI; outline: as §1
# 786-0 = experiment: Growth inhibition of human 786-0 cells at 10 uM after 48 hrs by coulter counter method; settings: 786-0, 48 h, read-out: GI; outline: as §1
# A498 = experiment: Growth inhibition of human A498 cells at 10 uM after 48 hrs by coulter counter method; settings: A498, 48 h, read-out: GI; outline: as §1
# ACHN = experiment: Growth inhibition of human ACHN cells at 10 uM after 48 hrs by coulter counter method; settings: read-out: GI; outline: as §1
# CAKI-1 = experiment: Growth inhibition of human Caki1 cells at 10 uM after 48 hrs by coulter counter method; settings: CAKI-1, 48 h, read-out: GI; outline: as §1
# SN12C = experiment: Growth inhibition of human SN12C cells at 10 uM after 48 hrs by coulter counter method; settings: read-out: GI; outline: as §1
# TK-10 = experiment: Growth inhibition of human TK10 cells at 10 uM after 48 hrs by coulter counter method; settings: TK-10, 48 h, read-out: GI; outline: as §1
# UO-31 = experiment: Growth inhibition of human UO31 cells at 10 uM after 48 hrs by coulter counter method; settings: UO-31, 48 h, read-out: GI; outline: as §1
# PC-3 = experiment: Growth inhibition of human PC3 cells at 10 uM after 48 hrs by coulter counter method; settings: PC-3, 48 h, read-out: GI; outline: as §1
# MCF7 = experiment: Growth inhibition of human MCF7 cells at 10 uM after 48 hrs by coulter counter method; settings: MCF7, 48 h, read-out: GI; outline: as §1
# BT-549 = experiment: Growth inhibition of human BT549 cells at 10 uM after 48 hrs by coulter counter method; settings: BT-549, 48 h, read-out: GI; outline: as §1
# T47D = experiment: Growth inhibition of human T47D cells at 10 uM after 48 hrs by coulter counter method; settings: read-out: GI; outline: as §1
# MDA-MB-468 = experiment: Growth inhibition of human MDA-MB-468 cells at 10 uM after 48 hrs by coulter counter method; settings: MDA-MB-468, 48 h, read-out: GI; outline: as §1
compound,measurement,setting,value
O=C1N=C2SC(c3ccc(Cl)cc3)=NN2C1=O,inhibition of growth at 10 µM,CCRF-CEM,< 10%
same,inhibition of growth at 10 µM,HL-60(TB),15.2%
same,inhibition of growth at 10 µM,K562,12.7%
same,inhibition of growth at 10 µM,MOLT-4,10.6%
same,inhibition of growth at 10 µM,RPMI-8226,< 10%
same,inhibition of growth at 10 µM,SR,11.1%
same,inhibition of growth at 10 µM,A549,< 10%
same,inhibition of growth at 10 µM,EKVX,< 10%
same,inhibition of growth at 10 µM,NCI-H226,< 10%
same,inhibition of growth at 10 µM,NCI-H23,< 10%
same,inhibition of growth at 10 µM,NCI-H322M,< 10%
same,inhibition of growth at 10 µM,NCI-H522,19.7%
same,inhibition of growth at 10 µM,HCT-116,< 10%
same,inhibition of growth at 10 µM,HCT-15,< 10%
same,inhibition of growth at 10 µM,HT-29,< 10%
same,inhibition of growth at 10 µM,KM12,< 10%
same,inhibition of growth at 10 µM,SF-268,< 10%
same,inhibition of growth at 10 µM,SF-295,< 10%
same,inhibition of growth at 10 µM,SNB-19,< 10%
same,inhibition of growth at 10 µM,SNB-75,< 10%
same,inhibition of growth at 10 µM,U-251,< 10%
same,inhibition of growth at 10 µM,LOX IMVI,< 10%
same,inhibition of growth at 10 µM,Malme-3M,< 10%
same,inhibition of growth at 10 µM,M14,< 10%
same,inhibition of growth at 10 µM,MDA-MB-435,< 10%
same,inhibition of growth at 10 µM,SK-MEL-2,< 10%
same,inhibition of growth at 10 µM,SK-MEL-28,< 10%
same,inhibition of growth at 10 µM,SK-MEL-5,< 10%
same,inhibition of growth at 10 µM,UACC-257,< 10%
same,inhibition of growth at 10 µM,UACC-62,< 10%
same,inhibition of growth at 10 µM,IGROV-1,< 10%
same,inhibition of growth at 10 µM,OVCAR-8,< 10%
same,inhibition of growth at 10 µM,NCI/ADR-RES,< 10%
same,inhibition of growth at 10 µM,786-0,< 10%
same,inhibition of growth at 10 µM,A498,< 10%
same,inhibition of growth at 10 µM,ACHN,< 10%
same,inhibition of growth at 10 µM,CAKI-1,< 10%
same,inhibition of growth at 10 µM,SN12C,< 10%
same,inhibition of growth at 10 µM,TK-10,< 10%
same,inhibition of growth at 10 µM,UO-31,< 10%
same,inhibition of growth at 10 µM,PC-3,< 10%
same,inhibition of growth at 10 µM,MCF7,12.1%
same,inhibition of growth at 10 µM,BT-549,12.2%
same,inhibition of growth at 10 µM,T47D,< 10%
same,inhibition of growth at 10 µM,MDA-MB-468,< 10%
